NR2E3 ag-1: NR2E3 agonists in two-hybrid cells, primary screen, cell-based, luminescence, CHO-S, Gal4-NCOR/VP16-NR2E3; luciferase; inhibition of corepressor binding, % at 3.98 µM; 360,000 tested, 0.35% active; AID 602229, 2012;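 active = inhibition above the mean of all tested compounds plus 3 SD, cut at about 70% in these data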;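 note: higher means lower luciferase signal from less NR2E3 corepressor binding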
Target sequence (Q9Y5X4 whole entry, looked up, the tested form may be a part): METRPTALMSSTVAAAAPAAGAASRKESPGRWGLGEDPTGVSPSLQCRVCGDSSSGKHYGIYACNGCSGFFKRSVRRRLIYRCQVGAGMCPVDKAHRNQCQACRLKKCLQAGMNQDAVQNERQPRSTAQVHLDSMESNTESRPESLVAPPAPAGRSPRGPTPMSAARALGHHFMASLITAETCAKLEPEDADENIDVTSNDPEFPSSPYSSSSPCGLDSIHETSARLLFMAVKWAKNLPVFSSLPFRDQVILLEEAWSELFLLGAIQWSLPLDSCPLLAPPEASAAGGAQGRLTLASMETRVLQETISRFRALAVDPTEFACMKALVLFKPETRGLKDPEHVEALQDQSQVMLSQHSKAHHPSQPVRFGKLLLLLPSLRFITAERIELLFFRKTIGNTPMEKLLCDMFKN
PG9 binder: binders of HIV-1 gp120 antibody PG9, primary screen, biochemical, TR-FRET | 360,000 tested, 0.43% active | TR-FRET gp120-PG9 antibody binding | inhibition, % at 6.7 µM; in the data active = inhibition above about 8.5%
NR1D1 modulator: modulators of Rev-erb alpha DNA binding, primary screen, biochemical, FITC-DNA, fluorescence polarization, uHTS | Rev-erbα–FITC-DNA binding, 90 min | Nuclear receptor subfamily 1 group D member 1 (Homo sapiens), P20393 | 370,000 tested, 0.79% active | activity, % at 10 µM;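 active = activity above about 14%, limit read from the data; passing the limit was not always enough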
rCAG binder: binders of r(CAG) RNA repeats, primary screen, biochemical, fluorescence; r(CAG) RNA repeat, TO-PRO-1 dye displacement fluorescence; 370,000 tested, 1.3% active; AID 651821, 2012; inhibition, % at 3 µM;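 active = inhibition above the plate cutoff, the mean of all test compounds on that plate plus 3 SD, cut at about 35% in these data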;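 note: higher means more dye released from RNA so lower well fluorescence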
NR2E3 ag-2: inhibitors of NR2E3-RetCOR corepressor binding, primary screen, NR2E3 agonist project, biochemical, TR-FRET, GST-NR2E3, biotin-RetCOR | 1536-well | 320,000 tested, 0.12% active | inhibition of corepressor binding, % at 4.78 µM;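 active = percent inhibition above the cutoff of mean plus 3 SD of all tested compounds, set per screening campaign, cut at about 20% in these data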
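System: GST-NR2E3 and biotin-RetCOR proteins; probe or stimulus: 7 nM biotin-RetCOR; doses: compound at 4.8 µM, single dose; schedule: Compound–protein incubation for 5 h at 4 °C; detection: time-resolved FRET; read-out: percent inhibition; controls: biotin wells as high control, 0.6% DMSO wells as low control; format: 1536-well plates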
rCAG binder conf: small molecules binding CAG repeat RNA – biochemical, fluorescence, confirmation; shares compounds with rCAG binder; r(CAG) RNA repeat, TO-PRO-1 dye displacement fluorescence; inhibition, % at 3 µM; 4,300 tested, 70% active; AID 652065, 2013;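 active = inhibition above a per-plate cutoff, the mean inhibition of sample wells plus 3 SD, cut at about 35% in these data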;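 note: loss of TO-PRO-1 fluorescence as compound displaces dye from 1x1 AA loop RNA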
DNA CAG counter: displacement of TO-PRO-1 from CAG DNA duplex, counter-screen for rCAG RNA repeat binder project, biochemical, fluorescence, TO-PRO-1 dye, d(CAG) DNA oligo; shares compounds with rCAG binder; d(CAG) DNA oligo TO-PRO-1 dye displacement; inhibition, % at 3 µM; 4,300 tested, 94% active; AID 652068, 2013;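 active = inhibition above its plate's cutoff, the mean test-well inhibition plus 3 SD, cut at about 4.8% in these data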;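 note: hits displace the dye from DNA and so lower well fluorescence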
Large screens that a line does not name were inactive (follow-up assays come after a bar, where shown). Rows were chosen to be rich in hits. Some 2.6% of all compounds tested hit in one or more screens of this group.

CCCCn1c(NS(=O)(=O)c2ccc(C)cc2)c(C(=O)OCC)c2nc3ccccc3nc21	rCAG binder 36.1 | rCAG binder conf inactive | DNA CAG counter 5.8
COc1ccc(CN2C(=O)CC(=O)NC2=S)cc1	rCAG binder 37.5 | rCAG binder conf inactive | DNA CAG counter inactive
CCOP(=O)(OCC)OCC	none
O=Cc1cn(Cc2ccccc2F)c2ccccc12	none
CCN1C(=O)C(=C/C=C/c2ccco2)C(=O)N(CC)C1=S	rCAG binder 56.5 | rCAG binder conf 48.7 | DNA CAG counter 17.2
O=C1NC(=O)N(Cc2ccccc2)C(=O)/C1=C/C=C/c1ccco1	rCAG binder 44.8 | rCAG binder conf inactive | DNA CAG counter 8.5
CC[C@@]1(O)C(=O)OCc2c1cc1n(c2=O)Cc2cc3ccccc3nc2-1	none (no result: NR2E3 ag-1, PG9 binder, NR1D1 modulator, rCAG binder)
CCN(CC)c1ccc(/C=C2/C(=O)NC(=O)N(Cc3ccco3)C2=O)cc1	none
O=[N+]([O-])c1cc(S(=O)(=O)c2ccc(O)c([N+](=O)[O-])c2)ccc1O	rCAG binder 38.3 | rCAG binder conf inactive | DNA CAG counter 7.7
CC(C)c1ccc(N2C(=O)NC(=O)/C(=C\C=C\c3ccco3)C2=O)cc1	rCAG binder 44.0 (no result: NR2E3 ag-1) | rCAG binder conf inactive | DNA CAG counter 12.5
CC(C)(C)NCC(O)c1ccccc1Cl (centres undefined)	none (no result: NR2E3 ag-1, PG9 binder, rCAG binder, NR2E3 ag-2)
CC(C)N1C(=O)/C(=C/C=C/c2ccco2)C(=O)N(Cc2ccco2)C1=O	rCAG binder 45.5 | rCAG binder conf inactive | DNA CAG counter 10.7
COc1cc2c(cc1OC)[C@@]13CCN4CC5=CCOC6CC(=O)N2C1[C@H]6[C@H]5C[C@H]43 (some centres undefined)	none (no result: NR2E3 ag-1, PG9 binder, rCAG binder, NR2E3 ag-2)
CC(=O)NC1CCSC1=O (centres undefined)	none (no result: NR2E3 ag-1, PG9 binder, rCAG binder, NR2E3 ag-2)
O=[N+]([O-])c1cccc(O)c1	none
COc1cc(OC)c(OC)cc1/C=C1/C(=O)NC(=O)N(Cc2ccccc2)C1=O	none
COc1ccc(/C=C2/C(=O)N(Cc3ccco3)C(=O)N(C(C)C)C2=O)cc1	rCAG binder 59.6 | rCAG binder conf 76.6 | DNA CAG counter 40.8
C=CCN1CC[C@]23c4c5ccc(O)c4O[C@@H]2C(=O)CC[C@@]3(O)[C@H]1C5	none (no result: NR2E3 ag-1, PG9 binder, rCAG binder, NR2E3 ag-2)
O=P(O)(Oc1ccccc1)c1ccccc1	none (no result: NR2E3 ag-2)
CN(C)[C@@H]1C(=O)C(C(N)=O)=C(O)[C@@]2(O)C(=O)C3=C(O)c4c(O)cccc4[C@@](C)(O)[C@H]3[C@H](O)[C@@H]12	rCAG binder 69.6 | rCAG binder conf 67.2 | DNA CAG counter 34.1
O=C(NCP(=O)(Oc1ccccc1)Oc1ccccc1)OCc1ccccc1	rCAG binder 68.6 (no result: NR2E3 ag-2) | rCAG binder conf inactive | DNA CAG counter inactive
C#C[C@]1(O)[C@H](O)CC2C3CC[C@H]4C[C@@H](O)CC[C@]4(C)C3CC[C@@]21C (some centres undefined)	none (no result: NR2E3 ag-2)
O=C1NC(=O)N(c2cccc(Cl)c2)C(=O)/C1=C\c1ccc(Sc2nc3ccccc3[nH]2)o1	rCAG binder 72.2 | rCAG binder conf 49.7 | DNA CAG counter 21.9
COc1ccc(CN2C(=O)NC(=O)/C(=C\c3ccco3)C2=O)cc1	rCAG binder 43.1 | rCAG binder conf inactive | DNA CAG counter 12.4
S=C=NCc1ccccc1	none (no result: NR2E3 ag-1, PG9 binder, rCAG binder, NR2E3 ag-2)
CCOc1cccc(N2C(=O)/C(=C/c3ccco3)C(=O)NC2=S)c1	rCAG binder 69.3 | rCAG binder conf 68.4 | DNA CAG counter 35.2

Assay outcomes as filed in PubChem BioAssay.
